One data set deals with HEK293. The experiment in a line: Cytotoxicity against human HEK293 cells assessed as cell viability at 50 uM measured after 24 hrs by Alamar Blue assay. In kind it is toxicity, cell-based. As to conditions: hek293, 24 h. For orientation: Alamar Blue is a resazurin reagent that responds to reducing activity.
Data set [1] concerns the target T1, Polyamine deacetylase HDAC10 (Danio rerio) (UniProt F1QCV2).
T1 sequence (whole entry): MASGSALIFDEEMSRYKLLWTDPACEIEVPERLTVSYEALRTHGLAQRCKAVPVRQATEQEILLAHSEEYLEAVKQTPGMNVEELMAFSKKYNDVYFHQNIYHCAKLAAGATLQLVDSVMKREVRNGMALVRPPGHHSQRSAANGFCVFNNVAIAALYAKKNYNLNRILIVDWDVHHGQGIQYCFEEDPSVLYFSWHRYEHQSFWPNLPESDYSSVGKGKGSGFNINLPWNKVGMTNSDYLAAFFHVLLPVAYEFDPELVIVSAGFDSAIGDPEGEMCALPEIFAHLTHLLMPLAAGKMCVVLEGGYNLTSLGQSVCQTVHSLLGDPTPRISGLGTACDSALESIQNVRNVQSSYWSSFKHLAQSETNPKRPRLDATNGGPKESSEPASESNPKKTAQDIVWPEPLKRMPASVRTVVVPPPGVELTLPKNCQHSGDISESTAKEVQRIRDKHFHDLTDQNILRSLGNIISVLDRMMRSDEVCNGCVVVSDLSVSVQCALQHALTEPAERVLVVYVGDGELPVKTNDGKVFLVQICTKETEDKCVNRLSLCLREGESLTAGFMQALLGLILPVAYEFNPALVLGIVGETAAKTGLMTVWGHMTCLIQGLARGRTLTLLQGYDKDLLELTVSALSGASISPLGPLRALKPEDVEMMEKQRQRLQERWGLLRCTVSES
The experiment in a line: Inhibition of zebra fish HDAC10 using Ac-spermidine-AMC as substrate incubated for 25 mins at 1 uM and measured by fluorescence assay relative to control. In outline: (§1)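 Ac-spermidine-AMC at 10.5 μM final in pH 7.9 phosphate buffer (NaCl, EDTA, glycerol, Mesna, Tween 20); inhibitors in DMSO. 25 min at 25 °C, stopped with NDA in borate pH 9.5. Read at Ex 330/Em 390 nm; IC50 by nonlinear regression.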

The target of data set [2] is T2, Histone deacetylase 8 (Homo sapiens) (UniProt Q9BY41).
T2 sequence (whole entry): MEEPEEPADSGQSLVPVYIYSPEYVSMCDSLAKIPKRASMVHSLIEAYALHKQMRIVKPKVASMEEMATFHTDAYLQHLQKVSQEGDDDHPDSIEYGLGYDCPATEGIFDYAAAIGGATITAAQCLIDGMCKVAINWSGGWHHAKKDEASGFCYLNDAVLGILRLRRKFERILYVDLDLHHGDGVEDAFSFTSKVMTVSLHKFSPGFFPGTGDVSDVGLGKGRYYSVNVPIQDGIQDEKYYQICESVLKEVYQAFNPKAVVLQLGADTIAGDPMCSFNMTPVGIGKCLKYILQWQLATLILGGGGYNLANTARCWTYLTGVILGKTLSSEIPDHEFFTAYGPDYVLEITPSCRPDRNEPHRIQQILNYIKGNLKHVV
Description: Inhibition of recombinant human HDAC8 using H2N-Arg- His-Lys(Ac)-Lys(Ac)-AMC as substrate incubated for 90 mins at 1 uM and measured after 20 mins by fluorescence assay relative to control. The gist of the method:
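Recombinant hHDAC8 run per a commercial fluorometric HDAC8 kit protocol. Substrate H2N-Arg-His-Lys(Ac)-Lys(Ac)-AMC at 50 μM with enzyme and rising inhibitor concentrations, 90 min at 37 °C. Stop solution with inhibitor plus trypsin added, developed 20 min at 37 °C. Read at Ex 355/Em 460 nm.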

Data set [3] deals with T3, Histone deacetylase 1 (Homo sapiens, UniProt Q13547). Description: Inhibition of recombinant human HDAC1 using ZMAL (Z-(Ac)Lys-AMC as substrate incubated for 20 mins at 1 uM and measured by homogenous fluorescence assay relative to control.
T3 sequence (Q13547 whole entry): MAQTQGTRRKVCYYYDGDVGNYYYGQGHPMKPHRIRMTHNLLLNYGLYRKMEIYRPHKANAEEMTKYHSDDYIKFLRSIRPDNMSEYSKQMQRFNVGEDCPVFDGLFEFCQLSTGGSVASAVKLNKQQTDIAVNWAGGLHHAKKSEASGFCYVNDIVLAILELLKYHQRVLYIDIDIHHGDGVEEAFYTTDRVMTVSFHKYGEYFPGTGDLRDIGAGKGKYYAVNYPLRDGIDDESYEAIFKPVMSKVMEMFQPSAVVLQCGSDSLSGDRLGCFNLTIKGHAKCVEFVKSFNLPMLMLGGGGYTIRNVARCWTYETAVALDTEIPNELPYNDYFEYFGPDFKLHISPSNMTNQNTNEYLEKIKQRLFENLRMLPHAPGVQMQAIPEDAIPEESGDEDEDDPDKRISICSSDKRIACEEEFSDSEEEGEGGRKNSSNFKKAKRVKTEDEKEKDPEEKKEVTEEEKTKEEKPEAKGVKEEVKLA
Data set [4] deals with T4, Protein deacetylase HDAC6 (Homo sapiens, UniProt Q9UBN7).
T4 sequence (Q9UBN7 whole entry): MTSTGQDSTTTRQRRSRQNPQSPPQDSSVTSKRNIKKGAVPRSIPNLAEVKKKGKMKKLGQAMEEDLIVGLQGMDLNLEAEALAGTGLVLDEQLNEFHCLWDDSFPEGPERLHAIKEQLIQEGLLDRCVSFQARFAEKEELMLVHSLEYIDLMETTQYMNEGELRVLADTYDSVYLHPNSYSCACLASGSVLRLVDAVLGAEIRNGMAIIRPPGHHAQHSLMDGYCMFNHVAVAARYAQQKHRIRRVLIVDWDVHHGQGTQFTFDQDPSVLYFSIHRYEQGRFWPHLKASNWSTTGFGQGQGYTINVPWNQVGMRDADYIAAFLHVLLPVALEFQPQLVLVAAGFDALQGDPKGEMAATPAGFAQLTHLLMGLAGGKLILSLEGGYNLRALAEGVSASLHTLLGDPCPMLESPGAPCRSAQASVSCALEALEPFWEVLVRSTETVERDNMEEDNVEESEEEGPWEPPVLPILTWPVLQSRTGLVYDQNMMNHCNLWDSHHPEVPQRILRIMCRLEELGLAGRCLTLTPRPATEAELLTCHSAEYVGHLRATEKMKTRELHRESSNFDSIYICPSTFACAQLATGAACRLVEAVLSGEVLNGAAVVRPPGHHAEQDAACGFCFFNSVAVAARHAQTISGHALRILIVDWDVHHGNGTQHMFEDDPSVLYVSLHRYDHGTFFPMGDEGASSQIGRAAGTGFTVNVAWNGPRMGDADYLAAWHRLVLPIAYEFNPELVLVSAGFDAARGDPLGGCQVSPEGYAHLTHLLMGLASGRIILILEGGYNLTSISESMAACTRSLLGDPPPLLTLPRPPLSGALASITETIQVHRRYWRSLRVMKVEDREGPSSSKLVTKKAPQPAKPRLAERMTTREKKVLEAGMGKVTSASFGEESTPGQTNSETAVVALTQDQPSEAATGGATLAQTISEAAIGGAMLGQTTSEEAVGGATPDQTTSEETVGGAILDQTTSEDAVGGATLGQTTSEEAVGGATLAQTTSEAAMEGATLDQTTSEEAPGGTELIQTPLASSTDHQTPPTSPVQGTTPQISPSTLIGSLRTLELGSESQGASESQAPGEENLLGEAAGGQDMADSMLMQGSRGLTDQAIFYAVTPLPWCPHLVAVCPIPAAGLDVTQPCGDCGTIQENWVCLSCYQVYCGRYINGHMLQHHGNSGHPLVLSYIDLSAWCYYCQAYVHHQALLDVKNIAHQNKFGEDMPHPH
Description: Inhibition of recombinant human HDAC6 using ZMAL (Z-(Ac)Lys-AMC as substrate incubated for 20 mins and measured by homogenous fluorescence assay.

The next data set deals with MV4-11. The experiment in a line: Induction of autophagy in human MV4-11 cells assessed as increase in autophagic vesicles at 2 to 15 uM measured by cyto-ID green staining based flow cytometry assay. Type of data set: functional, cell-based. As to conditions: dose 2-15 µM. The gist of the method: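 MV4-11 cells exposed 2–15 μM for 24 h at 37 °C, 5% CO2, with 10 μM chloroquine added to all samples; solvent-treated control. Harvested, PBS-washed, stained with Cyto-ID Green (1:1000 in phenol-red-free RPMI with 5% FCS, 30 min, 37 °C), washed twice, read by flow cytometry. n = 3; two-way ANOVA.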

For data set [5], the target named is T5, Polyamine deacetylase HDAC10 (Danio rerio, UniProt F1QCV2).
T5 sequence (F1QCV2 whole entry): T1 sequence (whole entry)
The experiment in a line: Inhibition of zebra fish HDAC10 using Ac-spermidine-AMC as substrate incubated for 25 mins and measured by fluorescence assay. The gist of the method: as §1

A further data set deals with SK-N-BE(2)-C. Description: Induction of autophagy in human SK-N-BE(2)-C cells assessed as increase in lysosomal compartment measured by pH-dependent LysoTracker DND-99 fluorescence assay. In kind it is functional, cell-based. In outline: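 SK-N-BE(2)-C neuroblastoma cells seeded at 1.5 × 10^5 per well, treated 24 h, then stained 1 h with 50 nM LysoTracker Red DND-99 in medium under standard culture conditions. Washed in ice-cold phenol-red-free RPMI, trypsinized 3 min at 37 °C, pelleted, resuspended in ice-cold phenol-red-free RPMI before measurement.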

Data set [6] addresses T3, Histone deacetylase 1. The experiment in a line: Inhibition of recombinant human HDAC1 using ZMAL (Z-(Ac)Lys-AMC as substrate incubated for 20 mins at 10 uM and measured by homogenous fluorescence assay relative to control.

We go through two compounds from ChEMBL document CHEMBL5131507, “Identification of histone deacetylase 10 (HDAC10) inhibitors that modulate autophagy in transformed cells” (Eur J Med Chem, 2022).

The source made the active and inactive calls. The rule behind the calls is not given here.

In general, inhibition refers to the drop in the measured response relative to a control, in per cent. As a reminder, the IC50 is the concentration needed to halve the response being measured.

Turning to `O=C(NO)c1ccc(CN2CCCCC2)cc1`, in the data set on HEK293, the Activity is on record as 92.6%. In addition, the inhibition came to 4% in data set [1] and 5% in data set [2].
`O=C(/C=C/C1CCN(CCc2c[nH]c3ccccc23)CC1)NO`: the inhibition on Histone deacetylase 1 [3] was 7%; at Histone deacetylase 1 [6] it was 54%. In addition, the values for the IC50 in data set [4] and in data set [5] were 4800 nM and 29 nM, respectively. In addition, in the data set with HEK293, the Activity is listed as 77.3%. Besides, the result in the data set on MV4-11 and with SK-N-BE(2)-C was Active.
